This is an account of results in PubChem BioAssay.

The nature of experiment [1]: inhibitors of TNFa-induced NFkB p65 translocation, primary screen, imaging, HUVEC, MLSMR starter and 10KST1 sets (AID 438;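 active means inhibition above 20% together with a positive visual image hit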;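 further: compound added about 3h40 before a 20 min TNFalpha stimulation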;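 on inhibition: signal is the nuclear over cytoplasmic p65 intensity ratio per well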). The conditions noted are these: HUVEC TNFa-induced p65 nuclear translocation; cell count: measured here: nuclei count (cytotoxicity indicator), at 2.08 µM; inhibition: at 2 µM, stronger effect = higher value, 0% TNFa-plus-vehicle, 100% no-TNFa wells.
Experiment [2] can be described thus: inhibitors of mutant huntingtin aggregation, primary screen, imaging, exon1htt(103Q)mCFP cells, high-content imaging (AID 483;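 active means visual image review flags a hit and inhibition of aggregation exceeds 20%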;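 further: compound exposure lasted 3 days before fixation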;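 on nuclei count: percent of the per-plate median nuclei count of sample wells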). The conditions noted are these: exon1htt(103Q)mCFP cell line, aggregate imaging, at 2 µM; inhibition of aggregation: stronger effect = higher value; nuclei count: measured here: cell count, toxicity.
Experiment [3] in a line: inhibitors of E-selectin induction by TNFa, primary screen, imaging, HUVEC, immunofluorescence, MLSMR starter and 10KST1 sets (AID 487;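 active means visually confirmed hit in the image check and inhibition above 20%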;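 on inhibition: signal is fraction of cell area covered by stained E-selectin grains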;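 on nuclei count: 100% = median nuclei count of all wells on the same plate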). To be noted: HUVEC TNFalpha-induced E-selectin immunofluorescence imaging, at 2 µM; inhibition: stronger effect = higher value; nuclei count: measured here: cell number, toxicity.
The target of experiment [4] is Voltage-gated potassium channel subunit beta-2 (Rattus norvegicus) (UniProt P62483). As to the kind of experiment: KvBeta enzyme negative modulators, primary screen, biochemical, NADPH fluorescence (AID 622;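 active means fluorescence slope higher than the sample average by over 3 SD, cut at about -0.22 in these data, passing the limit was not always enough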;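 further: slope of raw intensity against log time taken from 70 to 1610 s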). To be noted: recombinant KvBeta, 4-cyanobenzaldehyde reduction, at 10 µM, stronger effect = higher value.
Voltage-gated potassium channel subunit beta-2 (Rattus norvegicus), sequence (P62483 whole entry, looked up): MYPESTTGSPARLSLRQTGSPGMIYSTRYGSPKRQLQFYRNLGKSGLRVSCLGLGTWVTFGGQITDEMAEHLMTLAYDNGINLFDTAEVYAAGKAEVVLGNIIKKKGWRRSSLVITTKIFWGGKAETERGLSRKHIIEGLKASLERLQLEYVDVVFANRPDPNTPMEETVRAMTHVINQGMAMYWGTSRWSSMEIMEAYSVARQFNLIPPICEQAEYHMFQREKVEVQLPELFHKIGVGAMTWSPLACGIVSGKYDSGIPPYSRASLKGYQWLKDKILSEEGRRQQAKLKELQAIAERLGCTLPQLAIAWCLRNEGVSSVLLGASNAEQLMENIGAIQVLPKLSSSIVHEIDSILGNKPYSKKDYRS
Experiment [5] has the same target. As to the kind of experiment: KvBeta positive modulators, primary screen, biochemical, NADPH fluorescence (AID 623;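 active means NADPH fluorescence slope more negative than the mean of all samples by about 3 SD, 99.7% confidence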;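 further: fluorescence intensity change per second fitted from 20 to 320 s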). The conditions noted are these: Recombinant KvBeta, NADPH fluorescence decrease slope, 10 min; at 10 µM; stronger effect = lower value.
For experiment [6], the target named is Alpha-2C adrenergic receptor (Homo sapiens) (UniProt P18825). As to the kind of experiment: modulators of alpha2C/GIRK thallium flux, primary screen, cell-based, HEK293 alpha2C/GIRK1/2 (AID 624;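 active means fluorescence slope after compound addition differing from the mean of all screened samples at 99.7% confidence, in either direction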;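 further: slope of fluorescence ratio to pre-addition baseline per second over 15 to 24 s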). The conditions noted are these: thallium flux BTC fluorescence, at 10 µM, actives lie on both sides.
Alpha-2C adrenergic receptor (Homo sapiens), sequence (P18825 whole entry, looked up): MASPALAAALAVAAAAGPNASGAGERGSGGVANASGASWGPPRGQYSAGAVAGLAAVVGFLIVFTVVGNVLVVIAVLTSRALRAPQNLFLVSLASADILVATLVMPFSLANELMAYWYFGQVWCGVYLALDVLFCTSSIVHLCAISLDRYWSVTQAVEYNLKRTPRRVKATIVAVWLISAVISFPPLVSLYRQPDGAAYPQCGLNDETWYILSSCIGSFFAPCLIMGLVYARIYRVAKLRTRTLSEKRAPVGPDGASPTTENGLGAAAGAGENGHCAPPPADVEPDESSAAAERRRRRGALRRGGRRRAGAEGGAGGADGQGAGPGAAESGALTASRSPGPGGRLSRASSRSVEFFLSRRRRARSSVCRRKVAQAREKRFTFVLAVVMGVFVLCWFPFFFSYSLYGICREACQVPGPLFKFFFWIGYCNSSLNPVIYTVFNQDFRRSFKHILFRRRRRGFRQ
Experiment [7] is described as follows: inhibitors of larval lipid processing in zebrafish, primary screen, whole organism, PED6 fluorescence, gall bladder and intestine (AID 686;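 active means a full or partial loss of lipid-probe fluorescence in the fish gall bladder, intestine or both, judged by eye; inactive means no fluorescence loss, or compound toxic to the fish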;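 further: larvae 5 to 7 days old with five fish per well; signal comes from phospholipase A2 cleavage of quenched PED6 carried via bile; overnight exposure to compound and PED6 before scoring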). To be noted: Zebrafish larvae PED6 lipid processing, fluorescence scoring; screened at 20 µM (by protocol). In short, it runs like this:
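Also added: quenched phospholipase substrate PED6, 100 nM final, ingested by larvae; System: zebrafish larvae, 5-7 d; Quantity: 5 larvae per well; Compound: 20 µM single dose; Schedule: overnight compound and PED6 incubation; Read-out: visual per-well fluorescence inhibition score; Measured by: By-eye fluorescence microscopy; Medium: E3.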

Experiment [8] can be described thus: inhibitors of Sendai virus-induced IRF3 signaling, primary screen, TLR/RLR signaling modifier project, cell-based, Sendai virus stimulus, luciferase, 10K MLSCN set (AID 602276).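 Further: firefly luciferase from ISG56 promoter only with Renilla not read in this screen; 0% = Sendai virus plus DMSO and 100% = medium plus DMSO without virus.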 To be noted: HEK293 RL24 IRF3 luciferase reporter, at 10 µM, stronger effect = higher value. A general note: In a reporter assay the amount or activity of a reporter protein is the signal.
The nature of experiment [9]: inhibitors of poly I:C-induced TLR3 signaling, primary screen, cell-based, poly I:C stimulus, luciferase, 10K MLSCN set (AID 602277;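 active means inhibition of the reporter signal at or above 50%; inactive means inhibition below 50%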). To be noted: HEK293-TLR3 RL24 IRF3 luciferase reporter, at 10 µM, stronger effect = higher value.

Active and inactive are the calls of the source.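 How the source made its calls, unless noted: active means inhibition at or above 50% at 10 µM; inactive means inhibition below 50%.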

As to `Cc1ccc(S(=O)(=O)NCC(=O)OCC(=O)Nc2ncc(Cl)cc2Cl)cc1`, the cell count in experiment [1] was 412. For the same compound, the inhibition – broadly, the change of the read-out against control, counted positive when it falls – in [1] is -0.4% (inactive); in experiment [3] it was -42.3% (inactive); in experiment [8], 17.2% (inactive); in [9], 25.7% (inactive). Besides, the inhibition of aggregation in [2] is -19.2% (inactive). Besides, the nuclei count in experiment [2] came out at 115%; in experiment [3], 114%. In experiment [4], the fluorescence slope was -0.465 (inactive). Also, the NADPH fluorescence slope in [5] is -4.6e-05 (inactive). The slope in experiment [6] is 0.00472 (inactive). In experiment [7], the compound was classed as inactive.

Take `Cn1c(=O)c2c(nc(NCCCO)n2Cc2cccc(Br)c2)n(C)c1=O`: the cell count in experiment [1] worked out at 705. The inhibition was -1.8% (inactive) in experiment [1], 25.3% (inactive) in experiment [3], 14.9% (inactive) in experiment [8] and 14.1% (inactive) in experiment [9]. For the same compound, in experiment [2], the inhibition of aggregation is 1.7% (inactive). Also, the nuclei count in experiment [2] turned out to be 108%; in experiment [3], 92.8%. The fluorescence slope in [4] is -0.349 (inactive). Besides, the NADPH fluorescence slope in experiment [5] is -4.6e-05 (inactive). The slope in experiment [6] was 0.00493 (inactive). The result in experiment [7] was inactive.

`O=C(Nc1nnc(C2CCCC2)s1)C1CCN(S(=O)(=O)c2ccc(Cl)cc2)CC1`: the cell count in [1] came out at 349. Moreover, the inhibition in experiment [1] is 0% (inactive); in experiment [3], -83.1% (inactive); in [8] it was 13.4% (inactive); in [9] it was 6.21% (inactive). Further, the inhibition of aggregation in experiment [2] was 18.7% (inactive). Besides, the nuclei count in experiment [2] came to 85.1%; in experiment [3], 104%. In addition, in experiment [4], the fluorescence slope is -0.345 (inactive). Further, the NADPH fluorescence slope in [5] was -1.7e-05 (inactive). Also, the slope in experiment [6] is 0.00671 (inactive). Moreover, the outcome in experiment [7] was inactive.

For `Cc1ccc2c(c1C)NC(C(=O)O)C1CC=CC21` (stereo unspecified), the cell count in [1] worked out at 371. The inhibition in [1] was 1.6% (inactive); in experiment [3], -11.4% (inactive); in experiment [8], 13.7% (inactive); in experiment [9], 18.5% (inactive). Also, in experiment [2], the inhibition of aggregation was -10.5% (inactive). For the same compound, the nuclei count came to 77.6% in [2] and 114% in [3]. Moreover, in experiment [4], the fluorescence slope was -0.373 (inactive). The NADPH fluorescence slope in experiment [5] was -2.5e-05 (inactive). Moreover, the slope in experiment [6] is 0.00434 (inactive). The call in experiment [7] was inactive.

Regarding `C=C(C)Cn1c(CCCNC(=O)C(C)(C)C)nc2ccccc21`, in [1], the cell count is 770. The inhibition in experiment [1] is -19.6% (inactive); in experiment [3], 14% (inactive); in experiment [8], 6.04% (inactive); in [9] it was 98.2% (active). In addition, in experiment [2], the inhibition of aggregation is -0.5% (inactive). Besides, the nuclei count in experiment [2] was determined as 106%; in experiment [3], 110%. Also, in [4], the fluorescence slope is -0.397 (inactive). Further, in [5], the NADPH fluorescence slope is -3.4e-05 (inactive). In experiment [6], the slope was 0.00533 (inactive). Besides, in [7], the call was inactive.

As for `CCn1c(=N)n(CC(=O)c2ccco2)c2ccccc21`, in [1], the cell count is 407. For the same compound, the inhibition in [1] is -11.8% (inactive); in [3] it was 52.9% (active); in experiment [8] it was 4.56% (inactive); in experiment [9], 2.85% (inactive). Moreover, the inhibition of aggregation in experiment [2] is 22.6% (inactive). The results for the nuclei count in experiment [2] and in experiment [3] were 68% and 83.4%, respectively. The fluorescence slope in experiment [4] was -0.391 (inactive). In addition, the NADPH fluorescence slope in experiment [5] was -5.5e-05 (inactive). Further, in [6], the slope is 0.00452 (inactive). The outcome in experiment [7] was inactive.

On to `Cc1ccc(NC(=O)CSc2nnc(-c3ccc(S(=O)(=O)N4CCOCC4)cc3)n2C)cc1`, for which, in experiment [1], the cell count came out at 740. Moreover, the inhibition in experiment [1] was -0.2% (inactive); in experiment [3], 9.3% (inactive); in experiment [8], 4.24% (inactive); in experiment [9], 4.26% (inactive). Further, in experiment [2], the inhibition of aggregation is 0.9% (inactive). The nuclei count in experiment [2] worked out at 87%; in experiment [3] it was 111%. In addition, the fluorescence slope in experiment [4] is -0.384 (inactive). Further, the NADPH fluorescence slope in experiment [5] was -7.3e-05 (inactive). In addition, in experiment [6], the slope is 0.00534 (inactive). For the same compound, in experiment [7], the result was inactive.

On to `Cc1cccc(C(=O)O)c1NC(=O)c1ccc(F)cc1`, for which, in [1], the cell count was determined as 343. In addition, the inhibition in experiment [1] is 0.2% (inactive); in experiment [3], 21.9% (inactive); in experiment [8], -3.9% (inactive); in experiment [9], 2.7% (inactive). In addition, the inhibition of aggregation in experiment [2] is -4.7% (inactive). Moreover, the nuclei count in experiment [2] was 99.9%; in [3], 97.3%. In experiment [4], the fluorescence slope is -0.333 (inactive). For the same compound, in experiment [5], the NADPH fluorescence slope was -1.3e-05 (inactive). In addition, the slope in [6] was 0.00577 (inactive). For the same compound, the compound was called inactive in experiment [7].

As to `Cc1ccc(-c2nn(-c3ccccc3)cc2/C=C(\C#N)c2cccc(C#N)c2)o1`, the cell count in [1] is 264. Moreover, the inhibition in experiment [1] is -9.3% (inactive); in [3] it was 3.9% (inactive); in experiment [8], 13.8% (inactive); in [9], 5.01% (inactive). In addition, the inhibition of aggregation in experiment [2] is -10% (inactive). Besides, the results for the nuclei count in experiment [2] and in experiment [3] were 97.5% and 84.1%, respectively. For the same compound, the fluorescence slope in [4] was -0.273 (inactive). Moreover, the NADPH fluorescence slope in experiment [5] was -2.6e-05 (inactive). In addition, the slope in [6] was 0.0087 (active). The outcome in [7] was inactive.

`Cn1nc(C(C)(C)C)cc1C(=O)NCc1ccc(N2CCCC2=O)cc1`: the cell count in experiment [1] is 651. Moreover, the inhibition was -10.6% (inactive) in experiment [1], -11.3% (inactive) in [3], 9.24% (inactive) in experiment [8] and -37.1% (inactive) in [9]. For the same compound, in experiment [2], the inhibition of aggregation was -12.4% (inactive). In addition, the nuclei count in [2] was determined as 70.7%; in experiment [3], 107%. Further, the fluorescence slope in experiment [4] is -0.456 (inactive). Further, the NADPH fluorescence slope in [5] is -9.7e-05 (inactive). For the same compound, the slope in [6] was 0.00425 (inactive). The outcome in experiment [7] was “inactive; toxic”.

For `CCC1(C)Cc2c(sc3nc(SCC(=O)O)[nH]c(=O)c23)CO1` (stereo unspecified), in [1], the cell count is 549. In addition, the inhibition in experiment [1] was -14.6% (inactive); in [3] it was -41% (inactive); in experiment [8] it was 1.92% (inactive); in experiment [9], 7.26% (inactive). Also, the inhibition of aggregation in [2] is -5% (inactive). Also, the nuclei count in [2] came to 114%; in experiment [3], 104%. Also, the fluorescence slope in experiment [4] was -0.391 (inactive). Further, the NADPH fluorescence slope in experiment [5] is -1.8e-05 (inactive). Also, the slope in [6] is 0.00549 (inactive). In addition, the result in experiment [7] was inactive.

On to `CC(C)NC(=O)c1ccccc1NC(=O)CCS(=O)(=O)Cc1ccccc1`, for which, in [1], the cell count came out at 560. Moreover, the inhibition was 6.6% (inactive) in experiment [1], -26% (inactive) in [3], -21.6% (inactive) in experiment [8] and -8.53% (inactive) in [9]. The inhibition of aggregation in experiment [2] is -10% (inactive). Further, the results for the nuclei count in experiment [2] and in experiment [3] were 108% and 107%, respectively. The fluorescence slope in experiment [4] is -0.516 (inactive). Besides, in experiment [5], the NADPH fluorescence slope is 2.6e-05 (inactive). In experiment [6], the slope is 0.00472 (inactive). Also, the call in experiment [7] was inactive.

For `CCOC(=O)c1c(-c2ccc(C)o2)csc1NC(=O)CN1CCN(CC)CC1`, the cell count in experiment [1] stood at 393. In addition, the inhibition is -0.4% (inactive) in [1], -12.2% (inactive) in [3], 11.4% (inactive) in experiment [8] and 22% (inactive) in experiment [9]. Also, the inhibition of aggregation in [2] was 8.3% (inactive). Moreover, the nuclei count in experiment [2] came out at 95.5%; in experiment [3], 106%. In experiment [4], the fluorescence slope is -0.409 (inactive). Moreover, the NADPH fluorescence slope in experiment [5] is -3.8e-05 (inactive). In addition, in experiment [6], the slope was 0.0051 (inactive). In addition, in experiment [7], the outcome was inactive.
